Results as given in ChEMBL document CHEMBL1156017, “alpha-Tocopheryl succinate as a scaffold to develop potent inhibitors of breast cancer cell adhesion” (J Med Chem, 2009).
Activity calls are given as the source filed them. The rule behind the calls is not given here.

Assays:
4T1 [1] = experiment: Inhibition of mouse 4T1 cells metastasis at 5 uM after 30 mins by Boyden chamber assay; assay type: functional, cell-based
Summary of the method: (§1)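 Transwell migration (12-μm pore). 5 × 10^4 cells in 0.2% FBS RPMI with agent in the upper insert for 30 min at 37°C, then moved to a well with 10% FBS RPMI for 24 h. Crystal violet stained. Migrated and non-migrated cells eluted with methanol separately, A570 read. % migration computed after background subtraction, expressed relative to vehicle (100%).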

4T1 [2] = experiment: Inhibition of mouse 4T1 cells adhesion to fibronectin at 0.5 to => 1 uM after 60 mins by ELISA; assay type: functional, cell-based
Summary of the method: (§2)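 Wells coated 1 h at 37°C with 2 μg/ml vitronectin or 10 μg/ml collagen IV, fibronectin or laminin. Washed with 0.1% BSA RPMI, blocked 60 min with 0.5% BSA RPMI. 4T1 cells pretreated with agents for 60 min at 37°C, then 2 × 10^4 cells/well allowed to adhere 30 min. Nonadherent cells washed off. Formalin fixed, 0.5% crystal violet stained, dissolved in 2% SDS, A570 read.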

4T1 [3] = experiment: Cytotoxicity against mouse 4T1 cells after 24 hrs by MTT assay; assay type: cell-based; settings: for IC50: Mus musculus, 4T1, 24 h; for Activity: mouse, 4t1, 24 h
Summary of the method: (§3)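 MTT viability, six replicates. Cells seeded at 6000 per well in 10% FBS RPMI 1640 for 24 h, then exposed to agents at the indicated concentrations in 2% FBS RPMI 1640. DMSO-matched vehicle controls. MTT at 0.5 mg/ml in 10% FBS medium for 2 h at 37°C. Formazan dissolved in DMSO, A570 read.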

SK-BR-3 [4] = experiment: Inhibition of human SK-BR-3 cells adhesion to gelatinous matrix protein-coated surface after 60 mins by ELISA; assay type: functional, cell-based
Summary of the method: (§4)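 Wells coated with 12% (v/v) Matrigel for 1 h at 37°C, washed with 0.1% BSA RPMI, then blocked 60 min with 0.5% BSA RPMI. Cells pretreated with agents for 60 min at 37°C, then seeded at 2 × 10^4/well and allowed to adhere 30 min. Washed, formalin fixed, crystal violet stained, solubilized in 2% SDS, absorbance at 570 nm. Ratios compare IC50 values across cell lines.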

4T1 [5] = experiment: Effect on actin cytoskeletal structure in mouse 4T1 cells assessed as increase in accumulation of small vesicles surrounding nucleus and endoplasmic reticulum at 5 uM after 4 hrs by immunocytochemistry relative to DMSO; assay type: functional, cell-based
4T1 [6] = experiment: Inhibition of mouse 4T1 cells adhesion to laminin at after 60 mins by ELISA; assay type: functional, cell-based; summary of the method: as §2
4T1 [7] = experiment: Inhibition of mouse 4T1 cells adhesion to vitronectin at after 60 mins by ELISA; assay type: functional, cell-based; summary of the method: as §2
SK-BR-3 [8] = experiment: Ratio of IC50 for inhibition of human SK-BR-3 cells adhesion to gelatinous matrix protein-coated surface to IC50 for mouse 4T1 cells adhesion to gelatinous matrix protein-coated surface; assay type: functional; summary of the method: as §4
[9] = target: Focal adhesion kinase 1 (Mus musculus) (UniProt P34152); experiment: Induction of FAK degradation in mouse 4T1 cells at 5 uM after 1 hr by Western blotting
Sequence of Focal adhesion kinase 1 (Mus musculus) (P34152 whole entry): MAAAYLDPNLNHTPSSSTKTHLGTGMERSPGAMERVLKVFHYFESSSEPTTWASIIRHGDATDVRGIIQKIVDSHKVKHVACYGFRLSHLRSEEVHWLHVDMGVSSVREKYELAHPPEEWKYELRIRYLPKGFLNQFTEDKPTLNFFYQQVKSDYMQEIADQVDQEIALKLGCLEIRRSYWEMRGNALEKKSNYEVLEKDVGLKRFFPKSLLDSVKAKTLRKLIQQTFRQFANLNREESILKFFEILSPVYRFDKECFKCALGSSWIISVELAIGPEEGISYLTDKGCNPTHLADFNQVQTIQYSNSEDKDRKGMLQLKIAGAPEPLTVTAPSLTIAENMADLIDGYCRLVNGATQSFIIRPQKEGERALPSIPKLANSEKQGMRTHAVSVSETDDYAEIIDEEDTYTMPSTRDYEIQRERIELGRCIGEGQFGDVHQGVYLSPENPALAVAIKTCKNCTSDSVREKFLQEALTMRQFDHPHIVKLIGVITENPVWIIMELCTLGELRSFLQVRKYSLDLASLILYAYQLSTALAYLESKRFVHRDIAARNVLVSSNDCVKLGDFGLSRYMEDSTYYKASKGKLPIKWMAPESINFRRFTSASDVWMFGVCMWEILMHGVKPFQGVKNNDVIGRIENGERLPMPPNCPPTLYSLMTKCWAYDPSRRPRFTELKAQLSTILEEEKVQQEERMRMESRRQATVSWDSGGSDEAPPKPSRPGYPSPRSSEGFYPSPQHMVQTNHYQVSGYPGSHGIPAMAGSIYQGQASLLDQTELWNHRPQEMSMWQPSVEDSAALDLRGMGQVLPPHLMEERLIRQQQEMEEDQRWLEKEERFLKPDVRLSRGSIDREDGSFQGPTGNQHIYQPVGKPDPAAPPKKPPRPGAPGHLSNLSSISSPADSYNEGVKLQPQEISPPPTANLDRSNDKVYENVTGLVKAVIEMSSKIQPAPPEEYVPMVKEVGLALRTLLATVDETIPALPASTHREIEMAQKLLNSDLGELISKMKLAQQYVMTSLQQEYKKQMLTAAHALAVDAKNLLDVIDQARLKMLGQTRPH

4T1 [10] = experiment: Effect on actin cytoskeletal structure in mouse 4T1 cells assessed as impairment of lamellipodia formation at 5 uM after 4 hrs by immunocytochemistry; assay type: functional, cell-based
4T1 [11] = experiment: Inhibition of mouse 4T1 cells adhesion to vitronectin at 0.5 to => 1 uM after 60 mins by ELISA; assay type: functional, cell-based; summary of the method: as §2
MCF7 [12] = experiment: Ratio of IC50 for inhibition of human MCF7 cells adhesion to gelatinous matrix protein-coated surface to IC50 for mouse 4T1 cells adhesion to gelatinous matrix protein-coated surface; assay type: functional; summary of the method: as §4
4T1 [13] = experiment: Inhibition of mouse 4T1 cells adhesion to fibronectin at after 60 mins by ELISA; assay type: functional, cell-based; summary of the method: as §2
4T1 [14] = experiment: Inhibition of mouse 4T1 cells adhesion to collagen 4 at 0.5 to => 1 uM after 60 mins by ELISA; assay type: functional, cell-based; summary of the method: as §2
MCF7 [15] = experiment: Inhibition of human MCF7 cells adhesion to gelatinous matrix protein-coated surface after 60 mins by ELISA; assay type: functional, cell-based; summary of the method: as §4
[16] = Cytotoxicity against human MCF10A cells after 24 hrs by MTT assay; assay type: cell-based, MCF-10A; settings: for IC50: Homo sapiens, MCF-10A; for Activity: human, mcf-10a; summary of the method: as §3
4T1 [17] = experiment: Inhibition of mouse 4T1 cells adhesion to gelatinous matrix protein-coated surface after 60 mins by ELISA; assay type: functional, cell-based; settings: for IC50: 4T1, 1 h
4T1 [18] = experiment: Effect on actin cytoskeletal structure in mouse 4T1 cells assessed as rapid dissolution of F-actin fiber-associated reduction in fluorescent intensity at 5 uM after 4 hrs by immunocytochemistry relative to DMSO; assay type: functional; set-up: scale not given: the % may be the effect or the level left
4T1 [19] = experiment: Effect on actin cytoskeletal structure in mouse 4T1 cells assessed as rapid loss of F-actin fiber-associated detachment from neighbouring cells at 5 uM after 4 hrs by immunocytochemistry; assay type: functional, cell-based
4T1 [20] = experiment: Effect on actin cytoskeletal structure in mouse 4T1 cells assessed as rapid dissolution of actin stress fibers at 5 uM after 4 hrs by immunocytochemistry; assay type: functional, cell-based
4T1 [21] = experiment: Inhibition of mouse 4T1 cells adhesion to collagen 4 at after 60 mins by ELISA; assay type: functional, cell-based; summary of the method: as §2
4T1 [22] = experiment: Inhibition of mouse 4T1 cells adhesion to laminin at 0.5 to => 1 uM after 60 mins by ELISA; assay type: functional, cell-based; summary of the method: as §2
[23] = target: Focal adhesion kinase 1 (Mus musculus) (UniProt P34152); experiment: Induction of FAK degradation in mouse 4T1 cells at 5 uM after 1 hr by Western blotting; assay type: cell-based
4T1 [24] = experiment: Effect on actin cytoskeletal structure in mouse 4T1 cells assessed as increase in accumulation of small vesicles surrounding nucleus and endoplasmic reticulum at 10 uM after 4 hrs by immunocytochemistry relative to DMSO; assay type: functional, cell-based
4T1 [25] = experiment: Effect on actin cytoskeletal structure in mouse 4T1 cells assessed as rapid dissolution of actin stress fibers at 10 uM after 4 hrs by immunocytochemistry; assay type: functional, cell-based
4T1 [26] = experiment: Effect on actin cytoskeletal structure in mouse 4T1 cells assessed as impairment of lamellipodia formation at 10 uM after 4 hrs by immunocytochemistry; assay type: functional, cell-based
4T1 [27] = experiment: Effect on actin cytoskeletal structure in mouse 4T1 cells assessed as rapid dissolution of F-actin fiber-associated reduction in fluorescent intensity at 10 uM after 4 hrs by immunocytochemistry relative to DMSO; assay type: functional; set-up: scale not given: the % may be the effect or the level left
4T1 [28] = experiment: Effect on actin cytoskeletal structure in mouse 4T1 cells assessed as rapid loss of F-actin fiber-associated detachment from neighbouring cells at 10 uM after 4 hrs by immunocytochemistry; assay type: functional, cell-based
4T1 [29] = experiment: Inhibition of mouse 4T1 cells adhesion to collagen 4 at 5 to 100 uM after 60 mins by ELISA; assay type: functional, cell-based; summary of the method: as §2
4T1 [30] = experiment: Effect on actin cytoskeletal structure in mouse 4T1 cells assessed as rapid dissolution of actin stress fibers at 50 uM after 4 hrs by immunocytochemistry; assay type: functional, cell-based
MCF7 [31] = experiment: Inhibition of human MCF7 cells adhesion to gelatinous matrix protein-coated surface at 100 uM after 60 mins by ELISA; assay type: functional, cell-based; summary of the method: as §4
4T1 [32] = experiment: Inhibition of mouse 4T1 cells adhesion to gelatinous matrix protein-coated surface at 10 uM after 60 mins by ELISA; assay type: functional; settings: 4T1, 1 h
SK-BR-3 [33] = experiment: Inhibition of human SK-BR-3 cells adhesion to gelatinous matrix protein-coated surface at 100 uM after 60 mins by ELISA; assay type: functional, cell-based; summary of the method: as §4
4T1 [34] = experiment: Inhibition of mouse 4T1 cells metastasis at 50 uM after 30 mins by Boyden chamber assay; assay type: functional, cell-based; summary of the method: as §1
4T1 [35] = experiment: Inhibition of mouse 4T1 cells adhesion to vitronectin at 5 to 100 uM after 60 mins by ELISA; assay type: functional, cell-based; summary of the method: as §2
4T1 [36] = experiment: Inhibition of mouse 4T1 cells adhesion to fibronectin at 5 to 100 uM after 60 mins by ELISA; assay type: functional, cell-based; summary of the method: as §2
4T1 [37] = experiment: Inhibition of mouse 4T1 cells adhesion to laminin at 5 to 100 uM after 60 mins by ELISA; assay type: functional, cell-based; summary of the method: as §2

IC50 (4T1 [17]) [nM]	Activity [23]	Structure (SMILES)	inhibition (4T1 [1])	IC50 (4T1 [3]) [nM]	Activity (4T1 [3])	inhibition (SK-BR-3 [4])	inhibition (MCF7 [15])	IC50 [16] [nM]	Activity [16]	inhibition (4T1 [17])	further results
600		Cc1c(C)c2c(c(C)c1OCC(=O)O)CC[C@](C)(/C=C/CC(C)CCCC(C)C)O2 (stereo partly drawn)	Active	> 10000	Dose-dependent effect	Dose-dependent effect	Dose-dependent effect	23000	Dose-dependent effect	Dose-dependent effect	inhibition (4T1 [2]): Active; IC50 (SK-BR-3 [4]; SK-BR-3, 1 h): 2000 nM; Activity (4T1 [5]): Active; inhibition (4T1 [6]): Dose-dependent effect; inhibition (4T1 [7]): Dose-dependent effect; Ratio IC50 (SK-BR-3 [8]): 3.3; Activity [9]: Active; Activity (4T1 [10]): Active; inhibition (4T1 [11]): Active; Ratio IC50 (MCF7 [12]): 3.3; inhibition (4T1 [13]): Dose-dependent effect; inhibition (4T1 [14]): Active; IC50 (MCF7 [15]; MCF7, 1 h): 2000 nM; Activity (4T1 [18]): 84%; Activity (4T1 [19]): Active; Activity (4T1 [20]): Active; inhibition (4T1 [21]): Dose-dependent effect; inhibition (4T1 [22]): Active
1300	Active	Cc1c(C)c2c(c(C)c1OC(=O)CCC(=O)O)CC[C@](C)(/C=C/CC(C)CCCC(C)C)O2 (stereo partly drawn)	Active	> 10000	Dose-dependent effect	Dose-dependent effect	Dose-dependent effect	23000	Dose-dependent effect	Dose-dependent effect	
2500	inactive	Cc1c(C)c2c(c(C)c1OC(=O)CCC(=O)O)CC[C@](C)(CCCC(C)CCCC(C)C)O2 (stereo partly drawn)	inactive	> 10000	Dose-dependent effect	Dose-dependent effect	Dose-dependent effect		Dose-dependent effect	Dose-dependent effect	
2000	Active	Cc1c(C)c2c(c(C)c1OCC(=O)O)CC[C@](C)(CCCC(C)CCCC(C)C)O2 (stereo partly drawn)	Active	> 10000	Dose-dependent effect	Dose-dependent effect	Dose-dependent effect		Dose-dependent effect	Dose-dependent effect	Activity (4T1 [24]): Active; Activity (4T1 [25]): Active; Activity (4T1 [26]): Active; Activity (4T1 [27]): 70%
10000	inactive	Cc1c(C)c2c(c(C)c1OC(=O)CCC(=O)O)CC[C@@](C)(CCC[C@H](C)CCC[C@H](C)CCCC(C)C)O2 [(+)-ALPHA-TOCOPHERYL SUCCINATE]				Dose-dependent effect				Dose-dependent effect	Activity (4T1 [28]): inactive; inhibition (4T1 [29]): Active; Activity (4T1 [30]): inactive; inhibition (MCF7 [31]): inactive; inhibition at 10 µM (4T1 [32]): 50%; inhibition (SK-BR-3 [33]): inactive; inhibition (4T1 [34]): inactive; inhibition (4T1 [35]): Active; inhibition (4T1 [36]): Active; inhibition (4T1 [37]): Active
